From ChEMBL document CHEMBL5385958, “Psammaplin A and Its Analogs Attenuate Oxidative Stress in Neuronal Cells through Peroxisome Proliferator-Activated Receptor γ Activation” (J Nat Prod, 2024)
Active and inactive are the calls of the source. The rule behind the calls is not given here.

What was measured:
SH-SY5Y [1] = assay: Inhibition of mPTP opening in human SH-SY5Y cells assessed as increase in calcein fluorescence signal by flow cytometry analysis relative to control; format: cell-based; settings: dose or concentration not given here
How it was run: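 mPTP assay: detached SH-SY5Y cells in PBS with 0.6 mM CaCl2 loaded with calcein-AM for 15 min at 37 °C. 0.4 mM CoCl2 plus 0.001 μM agent added for 15 min, then 1 mM TBHP for 3 min.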

SH-SY5Y [2] = assay: Inhibition of mPTP opening in human SH-SY5Y cells assessed as decrease in cyclophilin D protein expression at 0.001 uM incubated for 6 hrs by Western blot analysis; format: cell-based
How it was run: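 15 μg cytosolic protein run on 4–20% SDS-PAGE, probed with anti-cyclophilin antibody 1:1000, bands normalized to actin. Three replicates in duplicate; percentage of untreated or H2O2 control.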

[3] = biological target: T1, Peroxisome proliferator-activated receptor gamma (Homo sapiens) (UniProt P37231); assay: Activation of PPARgamma in human SH-SY5Y cells assessed as transcription activity at 0.001 to 0.1 uM incubated for 6 hrs; format: cell-based; settings: filed as activator, dose 0.001-0.1 µM
T1 sequence (whole entry): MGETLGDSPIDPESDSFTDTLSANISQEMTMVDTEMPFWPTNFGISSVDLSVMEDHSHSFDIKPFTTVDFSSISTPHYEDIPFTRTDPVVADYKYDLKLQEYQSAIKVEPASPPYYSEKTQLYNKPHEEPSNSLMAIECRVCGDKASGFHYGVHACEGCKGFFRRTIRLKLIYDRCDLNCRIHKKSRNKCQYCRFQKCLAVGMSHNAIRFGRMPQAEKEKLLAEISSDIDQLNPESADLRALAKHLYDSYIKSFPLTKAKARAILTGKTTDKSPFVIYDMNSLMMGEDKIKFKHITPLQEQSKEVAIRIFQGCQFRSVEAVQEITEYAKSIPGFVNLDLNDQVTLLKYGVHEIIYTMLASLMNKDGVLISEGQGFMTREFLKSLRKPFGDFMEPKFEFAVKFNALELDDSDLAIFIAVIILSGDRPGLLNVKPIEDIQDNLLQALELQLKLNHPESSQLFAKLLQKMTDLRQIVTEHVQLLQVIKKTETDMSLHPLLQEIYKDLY
How it was run: (§1)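 Nuclear extracts from SH-SY5Y cells (1 × 10^6/well) treated 6 h with 0.001–1 μM agent; rosiglitazone 10 μM as positive control. PPARγ DNA-binding activity measured by ELISA-type transcription factor kit. Absorbance corrected by Bradford protein content and expressed as percentage of control cells. Three independent experiments.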

SH-SY5Y [4] = assay: Antioxidant activity in human SH-SY5Y cells assessed as reversal of H2O2 induced mitochondrial membrane depolarization at 0.001 to 0.1 uM incubated for 6 hrs by TMRM staining based microplate reader analysis; format: functional, cell-based; settings: dose 0.001-0.1 µM
How it was run: (§2)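 SH-SY5Y cells (5 × 10^4/well) cotreated with agent and 150 μM H2O2 for 6 h, then loaded with 1 μM TMRM for 30 min at 37 °C. Cells lysed with 50% H2O/DMSO; fluorescence read at 535/590 nm. Vitamin E 25 μM as positive control. Data expressed as percentage of untreated control cells. Triplicate, three independent times.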

[5] = biological target: T1, Peroxisome proliferator-activated receptor gamma (Homo sapiens); assay: Activation of PPARgamma in human SH-SY5Y cells assessed as increase in PPARgamma nucleus translocation at 0.001 uM incubated for 6 hrs by Western blot analysis; format: cell-based; settings: filed as activator
How it was run: (§3)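 Western blot on SH-SY5Y cells (1 × 10^6/well) treated 6 h, with or without 150 μM H2O2. Hypotonic lysis gave cytosolic fraction; nuclear extraction buffer gave nuclear fraction. 10 μg nuclear or 15 μg cytosolic protein per lane, anti-PPARγ 1:1000. Bands normalized to lamin B1 (nuclear) or actin (cytosolic); translocation expressed as nuclear/cytosolic ratio. Three replicates in duplicate.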

[6] = biological target: T1, Peroxisome proliferator-activated receptor gamma (Homo sapiens); assay: Activation of PPARgamma in human SH-SY5Y cells assessed as increase in superoxide dismutase 1 mRNA expression at 0.001 uM incubated for 6 hrs by qPCR analysis; format: cell-based; settings: filed as activator
How it was run: (§4)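 SH-SY5Y cells (1 × 10^6/well, 24 h attachment) exposed to test agent alone for 6 h. RNA extracted, cDNA made with oligo-dT primers, SYBR Green qPCR for CAT, GPx1, Nrf2 or SOD1. Expression normalized to RPLP0 and calculated by ΔΔCt against untreated control calibrator. Three independent replicates performed in triplicate; rosiglitazone 10 μM as positive control.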

SH-SY5Y [7] = assay: Antioxidant activity in human SH-SY5Y cells assessed as recovery of H2O2 decreased GSH level at 0.001 to 1 uM incubated for 30 min by fluorescence based microplate reader assay; format: functional, cell-based; settings: dose 0.001-1 µM
SH-SY5Y [8] = assay: Inhibition of H2O2 induced ROS release in human SH-SY5Y cells at 0.001 to 1 uM incubated for 6 hrs by carboxy-H2DCFDA staining based assay; format: functional; design: scale not given: the % may be the effect or the level left; settings: dose 0.001-1 µM
How it was run: (§5)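 ROS measurement: SH-SY5Y cells exposed to agent and 150 μM H2O2 for 6 h, washed with serum-free medium and loaded with 20 μM carboxy-H2DCFDA for 1 h at 37 °C, then PBS for 30 min. Fluorescence read by plate reader. Vitamin E 25 μM as positive control. Triplicate, three independent times; percentage of untreated control.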

SH-SY5Y [9] = assay: Antioxidant activity in human SH-SY5Y cells assessed as protection against H2O2 induced loss of cell viability at 0.001 to 0.1 uM incubated for 6 hrs in presence of H2O2 by MTT assay; format: functional, cell-based; settings: dose 0.001-0.1 µM
How it was run: (§6)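 Neuroprotection by MTT: SH-SY5Y cells (5 × 10^4/well) cotreated 6 h with agent plus 150 μM H2O2; vitamin E 25 μM as positive control. Cells washed with Locke's buffer, given 500 μg/mL MTT for 1 h at 37 °C, solubilized with 5% SDS, absorbance read at 595 nm. Saponin 1 mg/mL death control subtracted. Triplicate, three independent times.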

[10] = biological target: T1, Peroxisome proliferator-activated receptor gamma (Homo sapiens); assay: Activation of PPARgamma in human SH-SY5Y cells assessed as increase in Nrf2 mRNA expression level at 0.001 uM incubated for 6 hrs by qPCR analysis; format: cell-based; settings: filed as activator; how it was run: as §4
SH-SY5Y [11] = assay: Cytotoxicity against human SH-SY5Y cells assessed as reduction in cell viability at 0.001 to 1 uM incubated for 24 hrs by MTT assay; format: toxicity, cell-based; settings: dose 0.001-1 µM
How it was run: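 MTT viability of SH-SY5Y cells (5 × 10^4/well) after 24 h exposure to 0.001, 0.01, 0.1 and 1 μM. 500 μg/mL MTT for 1 h at 37 °C after Locke's buffer wash; SDS solubilization; absorbance at 595 nm with 1 mg/mL saponin blank subtracted. DMSO vehicle below 0.5%. Triplicate, three independent times.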

[12] = biological target: T1, Peroxisome proliferator-activated receptor gamma (Homo sapiens); assay: Activation of PPARgamma in H2O2 induced human SH-SY5Y cells assessed as increase in glutathione peroxidase 1 mRNA expression incubated for 6 hrs by qPCR analysis; format: cell-based; settings: filed as activator
How it was run: (§7)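 qPCR on SH-SY5Y cells (1 × 10^6/well, attached 24 h) given test agent together with 150 μM H2O2 for 6 h. Total RNA extracted, reverse transcribed with oligo-dT, amplified with SYBR Green and gene-specific primers (CAT, SOD1, GPx1). RPLP0 used as internal normalizer; ΔΔCt relative to H2O2-control calibrator. Three independent replicates in triplicate; rosiglitazone 10 μM as positive control.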

[13] = biological target: T1, Peroxisome proliferator-activated receptor gamma (Homo sapiens); assay: Activation of PPARgamma in human SH-SY5Y cells assessed as increase in glutathione peroxidase 1 mRNA expression incubated for 6 hrs by qPCR analysis; format: cell-based; settings: filed as activator; how it was run: as §4
[14] = biological target: T1, Peroxisome proliferator-activated receptor gamma (Homo sapiens); assay: Activation of PPARgamma in H2O2 induced human SH-SY5Y cells assessed as increase in catalase mRNA expression level incubated for 6 hrs by qPCR analysis; format: cell-based; settings: filed as activator; how it was run: as §7
[15] = biological target: T1, Peroxisome proliferator-activated receptor gamma (Homo sapiens); assay: Activation of PPARgamma in H2O2 induced human SH-SY5Y cells assessed as increase in PPARgamma nucleus translocation incubated for 6 hrs by Western blot analysis; format: cell-based; settings: filed as activator; how it was run: as §3
SH-SY5Y [16] = assay: Antioxidant activity in human SH-SY5Y cells assessed as recovery of H2O2 decreased GSH level at 1 uM incubated for 30 min by fluorescence based microplate reader assay relative to control (reference value: 83 +/- 2%); format: functional; design: scale not given: the % may be the effect or the level left; settings: 0.5 h
SH-SY5Y [17] = assay: Inhibition of H2O2 induced ROS release in human SH-SY5Y cells at 1 uM incubated for 6 hrs by carboxy-H2DCFDA staining based assay; format: functional; design: scale not given: the % may be the effect or the level left; how it was run: as §5
[18] = biological target: T1, Peroxisome proliferator-activated receptor gamma (Homo sapiens); assay: Activation of PPARgamma in human SH-SY5Y cells at 1 uM incubated for 6 hrs relative to control; format: cell-based; settings: filed as activator; how it was run: as §1
SH-SY5Y [19] = assay: Inhibition of H2O2 induced ROS release in human SH-SY5Y cells at 25 uM incubated for 6 hrs by carboxy-H2DCFDA staining based assay; format: functional, cell-based; design: scale not given: the % may be the effect or the level left; how it was run: as §5
SH-SY5Y [20] = assay: Antioxidant activity in human SH-SY5Y cells assessed as protection against H2O2 induced loss of cell viability at 25 uM incubated for 6 hrs in presence of H2O2 by MTT assay; format: functional, cell-based; how it was run: as §6
SH-SY5Y [21] = assay: Antioxidant activity in human SHSY-5Y cells assessed as protection against H2O2 induced loss of cell viability at 0.01 uM incubated for 6 hrs in presence of H2O2 by MTT assay (reference value: 76 +/- 4%); format: functional; how it was run: as §6
SH-SY5Y [22] = assay: Antioxidant activity in human SH-SY5Y cells assessed as protection against H2O2 induced loss of cell viability at 0.001 uM incubated for 6 hrs in presence of H2O2 by MTT assay (reference value: 76 +/- 4%); format: functional; how it was run: as §6
SH-SY5Y [23] = assay: Inhibition of H2O2 induced ROS release in human SH-SY5Y cells at 0.001 uM incubated for 6 hrs by carboxy-H2DCFDA staining based assay; format: functional; design: scale not given: the % may be the effect or the level left; how it was run: as §5
SH-SY5Y [24] = assay: Antioxidant activity in human SH-SY5Y cells assessed as reversal of H2O2 induced mitochondrial membrane depolarization at 0.001 uM incubated for 6 hrs by TMRM staining based microplate reader analysis (reference value: 76 +/- 2%); format: functional; how it was run: as §2

| Compound | inhibition (SH-SY5Y [1]) [%] | inhibition (SH-SY5Y [2]) | Activity (SH-SY5Y [4]) | Activity [5] [%] | Activity (SH-SY5Y [9]) | Activity [10] | Activity (SH-SY5Y [11]) | Activity [12] | Activity [13] | Activity [14] | Activity [15] [%] | Activity (SH-SY5Y [16]) [%] | Activity (SH-SY5Y [17]) [%] | further results |
| --- | --- | --- | --- | --- | --- | --- | --- | --- | --- | --- | --- | --- | --- | --- |
| CC(C)(C)OO | 54 |  |  |  |  |  |  |  |  |  |  |  |  |  |
| O=C(NCCSSCCNC(=O)/C(Cc1cc(Br)c(O)c(-c2cc(C/C(=N\O)C(=O)NCCSSCCNC(=O)/C(Cc3ccc(O)c(Br)c3)=N/O)cc(Br)c2O)c1)=N/O)/C(Cc1ccc(O)c(Br)c1)=N/O [BISAPRASIN] | 92 | inactive | Active | 180 | Active | Active | Non-Toxic | Active | Active | Active |  |  |  | Activity [3]: Active; Activity [6]: Active; Activity (SH-SY5Y [7]): Active; Activity (SH-SY5Y [8]): 87% |
| O=C(NCCSSCCNC(=O)/C(Cc1cc(O)c(O)c(Br)c1)=N\O)/C(Cc1ccc(O)c(Br)c1)=N\O |  | inactive | Active | 151 | Active | Active | Non-Toxic | Active | Active | Active | 177 | 117 | 99 | Activity [18]: 130% |
| CN(CCOc1ccc(CC2SC(=O)NC2=O)cc1)c1ccccn1 (centres undefined) |  |  |  |  |  |  |  |  |  |  | 139 |  |  |  |
| VITAMIN E |  |  |  |  |  |  |  |  |  |  |  |  |  | Activity (SH-SY5Y [19]): 101%; Activity (SH-SY5Y [20]): 106% |
| O=C(NCCSSCCNC(=O)/C(Cc1ccc(O)c(Br)c1)=N/O)/C(Cc1ccc(O)c(Br)c1)=N/O [PSAMMAPLIN A] |  | inactive |  | 136 |  | Active | Non-Toxic | Active | Active |  | 150 | 120 | 96 | Activity (SH-SY5Y [21]): 96%; Activity (SH-SY5Y [22]): 100%; Activity (SH-SY5Y [23]): 101%; Activity (SH-SY5Y [24]): 100% |
